Test results from ChEMBL document CHEMBL1155099, “Natural products in parallel synthesis: triazole libraries of nonactic acid” (2008).
The source made the active and inactive calls.

Tests used:
Format in all cases: functional, organism-based
[1] = tested on: Bacillus anthracis; assay: Antibacterial activity against Bacillus anthracis at 1mM by almar blue dye reduction assay
[2] = tested on: Bacillus cereus; assay: Antibacterial activity against Bacillus cereus at 1 mM by almar blue dye reduction assay
Outline: (§1)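 Single-point primary screen at 1 mM using Alamar Blue dye reduction as the growth read-out.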

[3] = tested on: Bacillus subtilis; assay: Antibacterial activity against Bacillus subtilis at 1 mM by almar blue dye reduction assay; outline: as §1
[4] = tested on: Staphylococcus aureus; assay: Antibacterial activity against Staphylococcus aureus at 1 mM by almar blue dye reduction assay; outline: as §1
[5] = tested on: Escherichia coli; assay: Antibacterial activity against Escherichia coli at 1 mM by almar blue dye reduction assay; outline: as §1
[6] = tested on: Pseudomonas aeruginosa; assay: Antibacterial activity against Pseudomonas aeruginosa at 1 mM by almar blue dye reduction assay; outline: as §1
[7] = tested on: Candida albicans; assay: Antifungal activity against Candida albicans at 1 mM by almar blue dye reduction assay; outline: as §1
[8] = tested on: Cryptococcus neoformans; assay: Antifungal activity against Cryptococcus neoformans at 1 mM by almar blue dye reduction assay; outline: as §1
[9] = tested on: Saccharomyces cerevisiae; assay: Antifungal activity against Saccharomyces cerevisiae at 1 mM by almar blue dye reduction assay; outline: as §1

Measured: Activity

CCN(CC)C(=O)[C@H](C)[C@H]1CC[C@@H](C[C@@H](C)n2cc(C#Cc3ccc(OC)cc3)nn2)O1
inactive: all assays above

CCN(CC)C(=O)[C@H](C)[C@H]1CC[C@@H](C[C@@H](C)n2cc(C#CCOc3ccc(OC)cc3)nn2)O1
inactive: all assays above

CCN(CC)C(=O)[C@H](C)[C@H]1CC[C@@H](C[C@@H](C)n2cc(C#CCCCC#N)nn2)O1
inactive: all assays above

COc1ccc(OCC#Cc2cn([C@H](C)C[C@@H]3CC[C@H]([C@@H](C)C(=O)N(C)Cc4ccccc4)O3)nn2)cc1
inactive: all assays above

C[C@H](CC1CCC([C@@H](C)C(=O)N(C)Cc2ccccc2)O1)n1cc(C#CCNC(=O)OCc2ccccc2)nn1 (single isomer, unassigned)
inactive: all assays above

CCOC(=O)C#Cc1cn([C@H](C)CC2CCC([C@@H](C)C(=O)NC(C)C)O2)nn1 (single isomer, unassigned)
inactive: all assays above

C[C@H](C[C@H]1CC[C@H]([C@@H](C)C(=O)N2CCCC2)O1)n1cc(C#CCN(C)C)nn1
inactive: all assays above

CCCNC(=O)NCC#Cc1cn([C@H](C)CC2CCC([C@@H](C)C(=O)N3CCN(CC4CCCO4)CC3)O2)nn1 (single isomer, unassigned)
inactive: all assays above

C[C@H](C[C@@H]1CC[C@H]([C@@H](C)C(=O)N2CCCC2)O1)n1cc(C#Cc2ccc(Oc3ccccc3)cc2)nn1
inactive: all assays above

CCN(CC)C(=O)[C@H](C)[C@H]1CC[C@@H](C[C@@H](C)n2cc(C#CCN(C)CCc3ccccc3)nn2)O1
inactive: all assays above

CCN(CC)C(=O)[C@H](C)[C@H]1CC[C@@H](C[C@@H](C)n2cc(C#CCN3CCN(c4ccccc4)CC3)nn2)O1
inactive: all assays above

C[C@H](C[C@@H]1CC[C@H]([C@@H](C)C(=O)N(C)Cc2ccccc2)O1)n1cc(C#Cc2ccc(C(F)(F)F)cc2)nn1
inactive: all assays above

CC(C)CC#Cc1cn([C@H](C)C[C@@H]2CC[C@H]([C@@H](C)C(=O)N3CCN(CC4CCCO4)CC3)O2)nn1 (some centres not stated)
inactive: all assays above

C[C@H](CC1CCC([C@@H](C)C(=O)N(C)Cc2ccccc2)O1)n1cc(C#CCOC(=O)OCc2ccccc2)nn1 (single isomer, unassigned)
inactive: all assays above

COc1ccc(OCC#Cc2cn([C@H](C)C[C@@H]3CC[C@H]([C@@H](C)C(=O)N4CCCC4)O3)nn2)cc1
inactive: all assays above

C[C@H](C[C@@H]1CC[C@H]([C@@H](C)C(=O)N(C)Cc2ccccc2)O1)n1cc(C#CCOc2ccccc2)nn1
inactive: all assays above

CC(C)CC#Cc1cn([C@H](C)C[C@@H]2CC[C@H]([C@@H](C)C(=O)N3CCCC3)O2)nn1
inactive: all assays above

CC(C)NC(=O)[C@H](C)[C@H]1CC[C@@H](C[C@@H](C)n2cc(C#CCN3CCC(c4ccccc4)CC3)nn2)O1
inactive: all assays above
